ChEMBL document CHEMBL1148774, “Doxazolidine induction of apoptosis by a topoisomerase II independent mechanism” (J Med Chem, 2007)
Active and inactive are the calls of the source. The rule behind the calls is not given here.

How the values were obtained:
SHP77 = test: Growth inhibition of human SHP77 cells after 3 hrs by MTT assay; type: functional, cell-based; details: SHP77, 3 h
Method in brief: (§1)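 Adherent cells grown in 10% FBS medium (RPMI 1640 or DMEM) were exposed to drug for 3 h. They were then grown until control wells reached ~80% confluence (3–5 days) and quantified by MTT metabolism or crystal violet staining. IC50 was taken from growth inhibition. Each condition was run in hexuplicate, and experiments were done at least twice.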

DU-145 = test: Growth inhibition of human DU145 cells after 48 hrs by MTT assay; type: functional, cell-based; details: DU-145, 48 h
HL-60 [1] = test: Induction of apoptosis in HL60 cells assessed as annexin V positive cells; type: functional, Homo sapiens
Method in brief: (§2)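 HL-60 and HL-60/MX2 cells in RPMI 1640/10% FBS were treated with 100 nM drug or vehicle for 24 h. Cells were washed in cold PBS and stained with annexin V-fluorescein plus propidium iodide in binding buffer (140 mM NaCl, 10 mM HEPES pH 7.4, 2.5 mM CaCl2). The percent annexin V-positive cells was read by flow cytometry.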

MDA-MB-435 = test: Growth inhibition of human MDA-MB-435 cells after 3 hrs by MTT assay; type: functional, cell-based; details: MDA-MB-435, 3 h; method in brief: as §1
PC-3 = test: Growth inhibition of human PC3 cells after 3 hrs by MTT assay; type: functional, cell-based; details: PC-3, 3 h; method in brief: as §1
HCT-116 [2] = test: Cell cycle arrest in human HCT116 cells by accumulation at G2/M phase at 400 nM for 3 hrs by flow cytometry; type: functional, cell-based
Method in brief: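 HCT-116 cells in McCoy's medium with 10% FBS, exposed 3 h at 400 nM or vehicle, then grown on and analysed 24 h post-treatment. Cells trypsinized, washed in cold PBS/2 mM EDTA, fixed in 50% ethanol, RNase A treated, stained with propidium iodide (50 μg/mL final). DNA content by FACScan flow cytometry.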

Homo sapiens [3] = species: Homo sapiens; test: Inhibition of topoisomerase 2 at 500 nM by decatenation assay
Method in brief: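 Kinetoplast DNA decatenation: 143 ng catenated kDNA with one unit human recombinant topoisomerase II, ± drug at 500 nM. Buffer: 120 mM KCl, 50 mM Tris-HCl, 10 mM MgCl2, 0.5 mM DTT, 0.5 mM ATP, 30 μg/mL BSA. Incubated 30 min at 37 °C. Stopped with sarkosyl/glycerol loading dye, then resolved by agarose gel electrophoresis.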

MIA PaCa-2 = test: Growth inhibition of human MiaPaCa2 cells after 3 hrs by MTT assay; type: functional, cell-based; details: MIA PaCa-2, 3 h; method in brief: as §1
HCT-116 [4] = test: Growth inhibition of human HCT116 cells after 48 hrs by MTT assay; type: functional, cell-based; details: HCT-116, 48 h
NCI-H460 = test: Growth inhibition of human NCIH460 cells after 48 hrs by MTT assay; type: functional, cell-based; details: NCI-H460, 48 h
HL60/MX2 [5] = test: Induction of apoptosis in topoisomerase 2 deficient HL60/MX2 cells assessed as annexin V positive cells; type: functional, Homo sapiens; method in brief: as §2
SF-268 = test: Growth inhibition of human SF268 cells after 48 hrs by MTT assay; type: functional, cell-based; details: SF-268, 48 h
UACC-257 = test: Growth inhibition of human UACC257 cells after 48 hrs by MTT assay; type: functional, cell-based; details: UACC-257, 48 h
HL-60 [6] = test: Effect on G2/M arrest in human HL60 cells at 100 nM after 24 hrs; type: functional, cell-based
Method in brief: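 HL-60 cells kept in RPMI 1640 with 10% FBS, 2 mM L-glutamine, 10 mM HEPES. Exposed continuously for 24 h at 100 nM or vehicle. Cells centrifuged, washed in cold PBS/2 mM EDTA, fixed in 50% ethanol, RNase A treated, stained with propidium iodide (50 μg/mL final). Cell cycle distribution read by flow cytometry.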

[7] = Growth inhibition of human IGROVI cells after 48 hrs by MTT assay; type: functional, cell-based
[8] = Growth inhibition of human MCF7/ADR cells after 48 hrs by crystal violet assay; type: functional, cell-based; details: NCI/ADR-RES
A-375 = test: Growth inhibition of human A375 cells after 3 hrs by MTT assay; type: functional, cell-based; details: A-375, 3 h; method in brief: as §1
[9] = Growth inhibition of human HL60(TB) cells after 48 hrs by crystal violet assay; type: functional, HL-60(TB); details: HL-60, 48 h
RXF 393 = test: Growth inhibition of human RXF393 cells after 48 hrs by MTT assay; type: functional, cell-based; details: RXF 393, 48 h
HCT-116 [10] = test: Induction of apoptosis in human HCT116 cells at 200 nM for 3 hrs by annexin V staining assay; type: functional
Method in brief: (§3)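 HCT-116 cells in McCoy's medium/10% FBS were exposed to drug at a series of concentrations, or to vehicle, for 3 h. At 48 h post-treatment they were trypsinized and washed in cold PBS. They were then stained with annexin V-fluorescein and propidium iodide in HEPES pH 7.4/CaCl2 binding buffer, and the percent apoptotic cells was measured by flow cytometry.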

Homo sapiens [11] = species: Homo sapiens; test: Inhibition of topoisomerase 2 at 50 nM by decatenation assay
Method in brief: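 Human recombinant topoisomerase II (one unit) was incubated with 143 ng catenated kinetoplast DNA, with or without drug, for 30 min at 37 °C. The buffer held 120 mM KCl, 50 mM Tris-HCl, 10 mM MgCl2, 0.5 mM DTT, 0.5 mM ATP and 30 μg/mL BSA. Reactions were stopped with sarkosyl/glycerol dye, and decatenation was resolved by agarose gel electrophoresis.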

HL60/MX2 [12] = test: Effect on G2/M arrest in topoisomerase 2 deficient human HL60/MX2 cells at 100 nM after 24 hrs; type: functional, cell-based
Method in brief: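 HL-60/MX2 cells in RPMI 1640/10% FBS were treated with 100 nM drug or vehicle for 24 h, then centrifuged and washed in cold PBS. They were fixed in 50% ethanol, treated with RNase A and stained with propidium iodide (50 μg/mL final). Cell cycle distribution was read by flow cytometry.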

BXPC-3 = test: Growth inhibition of human BxPc3 cells after 3 hrs by MTT assay; type: functional, cell-based; details: BXPC-3, 3 h; method in brief: as §1
HCT-116 [13] = test: Induction of apoptosis in human HCT116 cells at 400 nM for 3 hrs relative to control cells by annexin V staining assay; type: functional, cell-based; method in brief: as §3
HCT-116 [14] = test: Induction of apoptosis in human HCT116 cells at 50 nM for 3 hrs by annexin V staining assay; type: functional; method in brief: as §3

| SMILES | IC50 (SHP77) [nM] | IC50 (DU-145) [nM] | Activity (HL-60 [1]) [%] | IC50 (MDA-MB-435) [nM] | IC50 (PC-3) [nM] | IC50 (MIA PaCa-2) [nM] | Activity (HL60/MX2 [5]) [%] | IC50 (SF-268) [nM] | IC50 (UACC-257) [nM] | IC50 [7] [nM] | IC50 [8] [nM] | IC50 (A-375) [nM] | IC50 [9] [nM] | IC50 (RXF 393) [nM] | other results |
| --- | --- | --- | --- | --- | --- | --- | --- | --- | --- | --- | --- | --- | --- | --- | --- |
| COc1cccc2c1C(=O)c1c(O)c3c(c(O)c1C2=O)C[C@@](O)(C(=O)CO)C[C@@H]3O[C@H]1C[C@H](N)[C@H](O)[C@H](C)O1 [DOXORUBICIN] | > 1000 | 110 | 29 | 158 | 316 | 316 | 5 | 91.2 | 209 | 110 | 13200 | 200 | 58.9 | 178 | Activity (HCT-116 [2]): Active; Activity (Homo sapiens [3]): Active; IC50 (HCT-116 [4]): 70.8 nM; IC50 (NCI-H460): 6.03 nM; Activity (HL-60 [6]): inactive |
| COc1cccc2c1C(=O)c1c(O)c3c(c(O)c1C2=O)C[C@@](O)(C(=O)CO)C[C@@H]3O[C@H]1C[C@@H]2NCO[C@@H]2[C@H](C)O1 [DOXAZOLIDINE] | 2 | 3.16 | 77 | 10 | 10 | 3.16 | 75 | 2.63 | < 1.51 | < 1.38 | < 18.6 | 1 | 0.331 | < 0.977 | Activity (HCT-116 [10]): 60%; Activity (Homo sapiens [11]): Active; Activity (HL60/MX2 [12]): Active; IC50 (BXPC-3): 10 nM; Activity (HCT-116 [13]): Dose-dependent effect; Activity (HCT-116 [14]): 20% |
